Data: ChEMBL document CHEMBL1127455, “8-Azaxanthine derivatives as antagonists of adenosine receptors” (J Med Chem, 1994)

Legend:
[1] = tested on: Adenosine A2 receptor (Bos taurus); test: Displacement of [3H]-CGS- 21680 from A2 adenosine receptor in bovine brain striatal membrane at […]; conditions: Striatum
[2] = target: T1, Adenosine receptor A1 (Bos taurus, UniProt P28190); test: Affinity to A1 adenosine receptor was measured by the displacement of […] in bovine brain cortical membrane; assay type: cell membranes
T1 sequence (P28190 whole entry): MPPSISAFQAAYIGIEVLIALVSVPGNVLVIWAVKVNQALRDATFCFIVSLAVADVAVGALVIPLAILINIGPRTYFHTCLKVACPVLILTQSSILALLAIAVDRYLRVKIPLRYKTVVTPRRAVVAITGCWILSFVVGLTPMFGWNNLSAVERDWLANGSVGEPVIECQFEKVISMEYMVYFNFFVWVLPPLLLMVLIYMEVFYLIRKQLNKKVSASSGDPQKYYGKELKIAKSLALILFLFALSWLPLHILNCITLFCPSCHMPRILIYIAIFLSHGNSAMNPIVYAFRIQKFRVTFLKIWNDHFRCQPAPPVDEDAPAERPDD
How it was run: (§1)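 Bovine cerebral cortex was homogenized in ice-cold 0.32 M sucrose with protease inhibitors and spun at 1000g, then 48000g, at 4 °C. The pellet was treated with adenosine deaminase (2 units/mL) at 37 °C for 60 min. Membranes (0.2-0.3 mg protein) were incubated in triplicate with about 1.2 nM [³H]CHA in Tris-HCl pH 7.7 with MgCl₂ at 25 °C for 45 min. Nonspecific binding was defined with 50 μM R-PIA. Binding was ended by GF/C filtration. Compounds were added in DMSO (2% solvent), up to 30 μM. IC50 was read from semilog plots, and Ki was derived using Kd 10.5 nM.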

[3] = species on record: Bos taurus; test: Ratio between the Ki values of A2 and A1 receptors
[4] = target: Adenosine receptor A2a (Bos taurus); test: Affinity to A2 adenosine receptor was measured by the displacement of [3H]-CGS- 21680 in bovine brain striatal membrane
[5] = target: T1, Adenosine receptor A1; test: Affinity for A1 adenosine receptor by displacement of […] in bovine brain cortical membrane; d= Inactive at highest tested concentration 30 uM; assay type: tissue-based
How it was run: as §1

Row | Compound | inhibition [1] [%] | Ki [2] [µM] | Ratio [3] | Ki [4] [µM] | Ki [5]
1 | CCCn1c(=O)c2nn(C3CCCCC3O)nc2n(CCC)c1=O (centres undefined) | 20 | 1.4 | – | – | –
2 | Cn1c(=O)c2nn(C3CC4CCC3C4)nc2n(C)c1=O (centres undefined) | – | 31 | 1.6 | 49 | –
3 | Cn1c(=O)c2c(nnn2C2CCCCC2O)n(C)c1=O (centres undefined) | – | 114 | – | – | –
4 | Cn1nc2c(=O)n(C)c(=O)n(C)c2n1 | – | – | – | 52.8 | Not Active
5 | Cn1c(=O)c2nn(C3CCCCC3)nc2n(C)c1=O | – | 36 | 6.9 | 250 | –
6 | CCCn1c(=O)c2nn(C3CCCCC3)nc2n(CCC)c1=O | – | 1.6 | 13 | 21.7 | –
7 | Cn1c(=O)c2c(nnn2C2CCCC2)n(C)c1=O | – | 11 | 26 | 292 | –
8 | CCCn1c(=O)c2c(nnn2-c2ccc(Cl)cc2N)n(CCC)c1=O | – | 44 | – | – | –
9 | Cn1c(=O)c2c(nnn2C2CC3CCC2C3)n(C)c1=O (centres undefined) | – | 18 | 0.25 | 4.5 | –
10 | CCCn1c(=O)c2nn(-c3ccc(Cl)cc3N)nc2n(CCC)c1=O | – | 1.5 | – | – | –
11 | Cn1c(=O)c2c(nnn2C2CCCCC2)n(C)c1=O | – | 23 | 0.36 | 8.4 | –
12 | Cn1c(=O)c2nn(-c3ccc(Cl)cc3N)nc2n(C)c1=O | – | 24 | – | – | –
13 | CCCn1c(=O)c2c(nnn2C2CCCC2)n(CCC)c1=O | – | 0.34 | 29 | 10 | –
14 | Cn1c(=O)c2c(nnn2C)n(C)c1=O | – | – | – | – | Not Active
15 | CCCn1c(=O)c2c(nnn2C2CCCCC2O)n(CCC)c1=O (centres undefined) | – | 1.8 | 7.5 | 13.5 | –
16 | Cn1c(=O)c2c(ncn2C)n(C)c1=O [CAFFEINE] | – | 29 | – | – | –
17 | Cn1c(=O)c2nn[nH]c2n(C)c1=O | – | – | – | – | Not Active
18 | CCCn1c(=O)c2nn(C3CCCC3)nc2n(CCC)c1=O | – | 1.3 | 10 | 13 | –
19 | CCCn1c(=O)c2c(nnn2C2CCCCC2)n(CCC)c1=O | – | 1.1 | – | – | –
20 | Cn1c(=O)c2nn(C3CCCCC3O)nc2n(C)c1=O (centres undefined) | – | – | – | – | Not Active
21 | Cn1c(=O)c2c(nnn2-c2ccc(Cl)cc2N)n(C)c1=O | – | 14 | – | – | –
22 | Cn1c(=O)c2nn(C3CCCC3)nc2n(C)c1=O | – | 110 | 0.5 | 58 | –
